Measured values taken from ChEMBL document CHEMBL1156682, “Synthesis and antioxidant activity evaluation of new hexahydropyrimido[5,4-c]quinoline-2,5-diones and 2-thioxohexahydropyrimido[5,4-c]quinoline-5-ones obtained by Biginelli reaction in two steps” (Eur J Med Chem, 2008).

Experiments:
Type in all cases: functional
[1] = tested on: Radical scavenging activity; test: Antioxidant activity assessed as DPPH radical scavenging activity at 50 uM/L after 2 hrs
Procedure, shortened: (§1)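 DPPH radical scavenging read as absorbance at 517 nm. %RSA = [(A_DPPH − A_S)/A_DPPH] × 100, where A_S is absorbance with compound added at a given level and A_DPPH is absorbance of DPPH solution alone. Mean of three independent samples per compound.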

[2] = tested on: Radical scavenging activity; test: Antioxidant activity assessed as DPPH radical scavenging activity at 150 uM/L after 2 hrs; procedure, shortened: as §1
[3] = Antioxidant activity assessed as hydroxyl radical scavenging activity at 100 uM/L after 2 hrs
Procedure, shortened: (§2)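 Hydroxyl radical scavenging by benzoic acid hydroxylation, with OH· generated by Fenton reaction. Sample was mixed with phosphate buffer (pH 7.4, 0.1 mol), then H2O2 solution (10 mmol) was added, and the mixture was incubated at 37 °C for 2 h. Fluorescence of the hydroxylated benzoic acid was read at excitation 305 nm, emission 407 nm.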

[4] = Antioxidant activity assessed as hydroxyl radical scavenging activity at 20 uM/L after 2 hrs; procedure, shortened: as §2
[5] = tested on: Radical scavenging activity; test: Antioxidant activity assessed as DPPH radical scavenging activity at 100 uM/L after 2 hrs; procedure, shortened: as §1
[6] = tested on: Radical scavenging activity; test: Antioxidant activity assessed as DPPH radical scavenging activity at 200 uM/L after 2 hrs; procedure, shortened: as §1
[7] = Antioxidant activity assessed as hydroxyl radical scavenging activity at 200 uM/L after 2 hrs; procedure, shortened: as §2
[8] = tested on: Radical scavenging activity; test: Antioxidant activity assessed as DPPH radical scavenging activity at 250 uM/L after 2 hrs; procedure, shortened: as §1
[9] = Antioxidant activity assessed as hydroxyl radical scavenging activity at 150 uM/L after 2 hrs; procedure, shortened: as §2
[10] = Antioxidant activity assessed as hydroxyl radical scavenging activity at 50 uM/L after 2 hrs; procedure, shortened: as §2

Structure (SMILES) | Activity [1] | Activity [2] | Activity [3] | Activity [4] | Activity [5] | Activity [6] | Activity [7] | Activity [8] | Activity [9] | Activity [10]
CCN1C(=O)NC2C(=C1C)C(=O)Nc1c(Cl)cccc12 (stereo not given) | 1.9% | 4.3% | 80.6% | 63.8% | 2.3% | 8.1% | 86.7% | 11.8% | 84.4% | 74.1%
CC1=C2C(=O)Nc3cc(Cl)ccc3C2NC(=S)N1C (stereo not given) | 9.5% | 17.8% | 87.5% | 68.7% | 11.2% | 23.8% | 90.2% | 30.6% | 88.5% | 76.5%
CC1=C2C(=O)Nc3cccc(Cl)c3C2NC(=O)N1C (stereo not given) | 1.5% | 5% | 80.9% | 67.1% | 2.1% | 5.4% | 83.3% | 7.6% | 83.2% | 72.8%
CCN1C(=O)NC2C(=C1C)C(=O)Nc1cccc(F)c12 (stereo not given) | 3% | 6% | 72.4% | 12.5% | 4.6% | 8.7% | 83.1% | 9.8% | 80.2% | 58.4%
CC1=C2C(=O)Nc3cccc(F)c3C2NC(=S)N1C (stereo not given) | 3.3% | 12.4% | 80.2% | 70.6% | 8.6% | 17.4% | 83.3% | 25.4% | 81.5% | 78.8%
CC1=C2C(=O)Nc3ccccc3C2NC(=O)N1C (stereo not given) | 2.5% | 9.1% | 80.8% | 58.4% | 6.6% | 9.8% | 89.7% | 12% | 83.7% | 71.8%
CC1=C2C(=O)Nc3ccccc3C2NC(=S)N1C (stereo not given) | 4% | 14.1% | 77.2% | 56.3% | 8.2% | 17.9% | 88.2% | 26.2% | 82.3% | 69.4%
CC1=C2C(=O)Nc3cccc(Cl)c3C2NC(=S)N1C (stereo not given) | 7.7% | 9.5% | 87.4% | 68% | 8.2% | 15.3% | 92.3% | 24.9% | 89.8% | 82.7%
CCN1C(=O)NC2C(=C1C)C(=O)Nc1ccccc12 (stereo not given) | 3.4% | 6.7% | 81.1% | 58.1% | 4.8% | 9.1% | 89.1% | 10.5% | 86.5% | 70.9%
CC1=C2C(=O)Nc3c(Cl)cccc3C2NC(=O)N1C (stereo not given) | 3.1% | 10.2% | 82.9% | 66% | 5.4% | 16.2% | 89.2% | 17.4% | 87.3% | 77.3%
